Reference: ChEMBL document CHEMBL4350961, “Discovery of Pyrrolo[3,2- d]pyrimidin-4-one Derivatives as a New Class of Potent and Cell-Active Inhibitors of P300/CBP-Associated Factor Bromodomain” (J Med Chem, 2019)
The source made the active and inactive calls. No cut-off for these calls is given here.

Tests used:
[1] = tested on: Serine/threonine-protein kinase N1 (Homo sapiens), Q16512 [V901I]; test: Inhibition of human PRK1 V901I mutant (498 to end residues) using KKLNRTLSFAEPG as substrate measured after 40 mins in presence of [gamma33P]ATP by scintillation counting method
Outline: (§1)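 Kinase panel of 422 kinases screened by Eurofins KinaseProfiler at a single test-compound concentration of 10 µM.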

[2] = target: Protein kinase C gamma type (Homo sapiens) (UniProt P05129); test: Inhibition of recombinant full-length human PKCgamma at 10 uM using histone H1 as substrate measured after 40 mins in presence of [gamma33P]ATP by scintillation counting method
[3] = tested on: Serine/threonine-protein kinase TAO3 (Homo sapiens), Q9H2K8 [UNDEFINED MUTATION]; test: Inhibition of human TAO3 (1 to 411 residues) using myelin basic protein as substrate measured after 40 mins in presence of [gamma33P]ATP by scintillation counting method
[4] = target: Inhibitor of nuclear factor kappa-B kinase subunit epsilon (Homo sapiens) (UniProt Q14164); test: Inhibition of recombinant full-length human IKKepsilon at 10 uM using casein as substrate measured after 40 mins in presence of [gamma33P]ATP by scintillation counting method
[5] = target: Serine/threonine-protein kinase SIK1 (Homo sapiens) (UniProt P57059); test: Inhibition of human SIK (1 to 281 residues) using AMARAASAAALARRR as substrate measured after 40 mins in presence of [gamma33P]ATP by scintillation counting method; outline: as §1
[6] = target: Protein polybromo-1 (Homo sapiens) (UniProt Q86U86); test: Binding affinity to human partial length PBRM1 bromodomain 5 (S645 to D766 residues) expressed in bacterial expression system at 1 uM by BROMOscan assay
Outline: (§2)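 BROMOscan bromodomain cross-screen run by an outside service, compound at 1 µM against 32 recombinant bromodomains. Binding given as percent of control.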

Homo sapiens = species: Homo sapiens; test: Inhibition of recombinant human Plk4 S34T mutant (1 to 273 residues) at 10 uM using casein as substrate measured after 40 mins in presence of [gamma33P]ATP by scintillation counting method
[7] = target: Bromodomain-containing protein 9 (Homo sapiens) (UniProt Q9H8M2); test: Binding affinity to human partial length BRD9 (R130 to V259 residues) expressed in bacterial expression system at 1 uM by BROMOscan assay; outline: as §2
Chain of Bromodomain-containing protein 9 (Homo sapiens) (Q9H8M2 whole entry, the tested form may be a part): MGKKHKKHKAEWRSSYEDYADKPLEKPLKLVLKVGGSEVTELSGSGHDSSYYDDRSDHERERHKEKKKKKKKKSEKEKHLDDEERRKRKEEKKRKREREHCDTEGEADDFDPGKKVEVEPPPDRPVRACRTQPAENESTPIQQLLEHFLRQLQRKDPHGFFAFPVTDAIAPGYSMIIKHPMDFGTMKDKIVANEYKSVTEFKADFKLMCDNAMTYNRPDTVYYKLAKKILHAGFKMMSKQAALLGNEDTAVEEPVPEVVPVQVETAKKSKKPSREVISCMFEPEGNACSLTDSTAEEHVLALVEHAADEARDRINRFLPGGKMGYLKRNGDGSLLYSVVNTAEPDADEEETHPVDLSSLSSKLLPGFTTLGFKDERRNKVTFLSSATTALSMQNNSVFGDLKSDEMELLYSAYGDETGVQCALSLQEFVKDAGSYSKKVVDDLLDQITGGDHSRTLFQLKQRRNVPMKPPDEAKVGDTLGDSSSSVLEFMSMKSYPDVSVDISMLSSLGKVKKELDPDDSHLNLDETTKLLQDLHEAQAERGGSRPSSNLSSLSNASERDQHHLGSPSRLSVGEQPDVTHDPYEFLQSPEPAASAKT

[8] = tested on: Tyrosine-protein kinase ABL1 (Homo sapiens), P00519 [Y253F]; test: Inhibition of recombinant human ABL Y253F mutant (27 to end residues) at 10 uM using EAIYAAPFAKKK as substrate measured after 40 mins in presence of [gamma33P]ATP by scintillation counting method
Mus musculus = species: Mus musculus; test: Inhibition of recombinant full-length mouse PI3K p110alpha/p65alpha (1 to 571 residues) at 10 uM using phosphatidylinositol-4, 5-bisphosphate as substrate measured after 40 mins by HTRF assay
[9] = Oral bioavailability in Sprague-Dawley rat at 10 mg/kg administered via gavage by LC-MS/MS analysis; assay type: ADME, organism-based; conditions: in vivo
[10] = target: Serine/threonine-protein kinase tousled-like 2 (Homo sapiens) (UniProt Q86UE8); test: Inhibition of human TLK2 (387 to end residues) using casein as substrate measured after 40 mins in presence of [gamma33P]ATP by scintillation counting method
Chain of Serine/threonine-protein kinase tousled-like 2 (Homo sapiens) (Q86UE8 whole entry, looked up): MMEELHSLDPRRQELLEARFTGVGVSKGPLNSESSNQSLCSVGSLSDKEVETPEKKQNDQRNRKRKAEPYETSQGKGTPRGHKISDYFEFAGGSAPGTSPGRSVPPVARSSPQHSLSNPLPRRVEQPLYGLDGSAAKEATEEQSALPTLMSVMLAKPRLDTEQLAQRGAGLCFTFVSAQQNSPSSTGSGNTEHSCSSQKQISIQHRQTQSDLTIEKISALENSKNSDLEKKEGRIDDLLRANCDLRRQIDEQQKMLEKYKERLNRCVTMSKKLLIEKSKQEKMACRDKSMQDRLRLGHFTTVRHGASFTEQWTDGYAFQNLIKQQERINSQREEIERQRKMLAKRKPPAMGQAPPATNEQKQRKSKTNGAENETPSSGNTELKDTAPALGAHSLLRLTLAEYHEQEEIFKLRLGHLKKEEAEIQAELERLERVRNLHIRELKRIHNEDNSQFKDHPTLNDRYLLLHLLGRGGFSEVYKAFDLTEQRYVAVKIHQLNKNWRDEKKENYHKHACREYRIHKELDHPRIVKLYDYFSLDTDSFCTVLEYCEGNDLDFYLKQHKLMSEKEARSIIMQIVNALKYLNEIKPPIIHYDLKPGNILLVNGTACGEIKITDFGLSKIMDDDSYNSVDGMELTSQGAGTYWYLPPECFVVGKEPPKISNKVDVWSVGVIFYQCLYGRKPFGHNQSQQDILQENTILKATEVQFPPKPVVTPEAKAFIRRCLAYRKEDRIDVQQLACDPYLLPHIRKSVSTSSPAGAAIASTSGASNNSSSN

[11] = target: Serine/threonine-protein kinase D3 (Homo sapiens) (UniProt O94806); test: Inhibition of recombinant full-length human PKD3 at 10 uM using KKLRRTLSVA as substrate measured after 40 mins in presence of [gamma33P]ATP by scintillation counting method
Chain of Serine/threonine-protein kinase D3 (Homo sapiens) (O94806 whole entry): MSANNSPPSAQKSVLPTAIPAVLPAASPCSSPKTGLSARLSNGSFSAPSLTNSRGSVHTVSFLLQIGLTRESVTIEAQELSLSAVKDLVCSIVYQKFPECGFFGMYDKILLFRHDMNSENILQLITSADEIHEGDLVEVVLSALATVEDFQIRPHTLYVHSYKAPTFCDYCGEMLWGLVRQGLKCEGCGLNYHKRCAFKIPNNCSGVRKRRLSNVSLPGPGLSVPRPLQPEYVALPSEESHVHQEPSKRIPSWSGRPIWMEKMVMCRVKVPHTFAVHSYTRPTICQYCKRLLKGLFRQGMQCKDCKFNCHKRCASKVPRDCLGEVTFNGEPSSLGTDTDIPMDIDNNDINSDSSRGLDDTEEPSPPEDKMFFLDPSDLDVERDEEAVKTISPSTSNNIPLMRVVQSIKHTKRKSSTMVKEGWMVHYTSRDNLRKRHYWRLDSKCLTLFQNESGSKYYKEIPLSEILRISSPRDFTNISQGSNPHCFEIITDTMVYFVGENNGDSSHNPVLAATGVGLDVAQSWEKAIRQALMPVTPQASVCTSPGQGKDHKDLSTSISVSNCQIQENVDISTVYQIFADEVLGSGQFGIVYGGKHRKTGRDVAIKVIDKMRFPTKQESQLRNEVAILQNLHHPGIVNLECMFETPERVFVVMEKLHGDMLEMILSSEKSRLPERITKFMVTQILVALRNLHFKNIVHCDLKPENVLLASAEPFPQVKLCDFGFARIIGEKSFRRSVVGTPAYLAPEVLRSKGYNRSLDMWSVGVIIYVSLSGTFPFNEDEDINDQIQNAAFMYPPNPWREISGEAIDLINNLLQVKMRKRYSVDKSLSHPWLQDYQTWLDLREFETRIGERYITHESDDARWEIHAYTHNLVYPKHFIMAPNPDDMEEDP

[12] = Clearance in human liver microsomes at 1 uM in presence of NADPH by LC-MS analysis; assay type: ADME, Microsome; conditions: read-out: CLH
Outline: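 Compound at 1 μM with 0.5 mg/mL human liver microsomes and 1 mM NADPH; sampled at 0, 5, 15, 30 and 45 min, stopped with acetonitrile, then centrifuged.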

[13] = target: Fibroblast growth factor receptor 4 (Homo sapiens) (UniProt P22455); test: Inhibition of recombinant human FGFR4 (442 to 755 residues) at 10 uM using poly(Glu, Tyr) 4:1 as substrate measured after 40 mins in presence of [gamma33P]ATP by scintillation counting method
[14] = target: cGMP-dependent protein kinase 2 (Homo sapiens) (UniProt Q13237); test: Inhibition of recombinant full-length human PRKG2 at 10 uM using KKLRRTLSFAEPG as substrate measured after 40 mins in presence of [gamma33P]ATP by scintillation counting method
Chain of cGMP-dependent protein kinase 2 (Homo sapiens) (Q13237 whole entry): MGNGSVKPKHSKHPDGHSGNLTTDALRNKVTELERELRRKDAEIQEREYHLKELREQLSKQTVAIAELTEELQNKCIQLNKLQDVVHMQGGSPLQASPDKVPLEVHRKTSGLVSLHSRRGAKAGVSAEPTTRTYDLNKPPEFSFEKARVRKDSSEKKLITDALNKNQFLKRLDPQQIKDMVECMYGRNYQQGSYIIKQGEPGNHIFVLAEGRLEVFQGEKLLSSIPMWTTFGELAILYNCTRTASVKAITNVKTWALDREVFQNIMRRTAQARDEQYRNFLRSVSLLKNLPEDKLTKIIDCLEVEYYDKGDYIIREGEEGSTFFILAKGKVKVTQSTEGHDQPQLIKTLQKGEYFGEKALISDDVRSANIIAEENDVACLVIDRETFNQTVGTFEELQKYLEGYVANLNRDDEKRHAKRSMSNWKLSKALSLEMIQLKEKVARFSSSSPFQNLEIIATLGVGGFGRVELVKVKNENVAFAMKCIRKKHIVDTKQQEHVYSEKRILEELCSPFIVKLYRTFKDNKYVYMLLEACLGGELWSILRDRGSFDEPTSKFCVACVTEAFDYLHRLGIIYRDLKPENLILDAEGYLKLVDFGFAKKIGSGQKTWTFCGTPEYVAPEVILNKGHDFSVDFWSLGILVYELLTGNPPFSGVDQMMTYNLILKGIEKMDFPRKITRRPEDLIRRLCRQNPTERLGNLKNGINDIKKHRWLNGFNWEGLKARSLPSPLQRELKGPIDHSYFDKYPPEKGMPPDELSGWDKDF

[15] = target: Serine/threonine-protein kinase PAK 4 (Homo sapiens) (UniProt O96013); test: Inhibition of recombinant human PAK4 (295 to end residues) at 10 uM using myelin basic protein as substrate measured after 40 mins in presence of [gamma33P]ATP by scintillation counting method
[16] = target: Mitogen-activated protein kinase kinase kinase 11 (Homo sapiens) (UniProt Q16584); test: Inhibition of human MLK3 at 10 uM by radiometric method; outline: as §1
[17] = target: Death-associated protein kinase 1 (Homo sapiens) (UniProt P53355); test: Inhibition of recombinant human DAPK1 (1 to 296 residues) at 10 uM using KKLNRTLSFAEPG as substrate measured after 40 mins in presence of [gamma33P]ATP by scintillation counting method
[18] = target: Serine/threonine-protein kinase 26 (Homo sapiens) (UniProt Q9P289); test: Inhibition of recombinant human MST4 (4 to 304 residues) at 10 uM using RLGRDKYKTLRQIRQ as substrate measured after 40 mins in presence of [gamma33P]ATP by scintillation counting method
[19] = target: cGMP-dependent protein kinase 1 (Homo sapiens) (UniProt Q13976); test: Inhibition of recombinant full-length human PKG1beta at 10 uM using RRRLSFAEPG as substrate measured after 40 mins in presence of [gamma33P]ATP by scintillation counting method
Chain of cGMP-dependent protein kinase 1 (Homo sapiens) (Q13976 whole entry): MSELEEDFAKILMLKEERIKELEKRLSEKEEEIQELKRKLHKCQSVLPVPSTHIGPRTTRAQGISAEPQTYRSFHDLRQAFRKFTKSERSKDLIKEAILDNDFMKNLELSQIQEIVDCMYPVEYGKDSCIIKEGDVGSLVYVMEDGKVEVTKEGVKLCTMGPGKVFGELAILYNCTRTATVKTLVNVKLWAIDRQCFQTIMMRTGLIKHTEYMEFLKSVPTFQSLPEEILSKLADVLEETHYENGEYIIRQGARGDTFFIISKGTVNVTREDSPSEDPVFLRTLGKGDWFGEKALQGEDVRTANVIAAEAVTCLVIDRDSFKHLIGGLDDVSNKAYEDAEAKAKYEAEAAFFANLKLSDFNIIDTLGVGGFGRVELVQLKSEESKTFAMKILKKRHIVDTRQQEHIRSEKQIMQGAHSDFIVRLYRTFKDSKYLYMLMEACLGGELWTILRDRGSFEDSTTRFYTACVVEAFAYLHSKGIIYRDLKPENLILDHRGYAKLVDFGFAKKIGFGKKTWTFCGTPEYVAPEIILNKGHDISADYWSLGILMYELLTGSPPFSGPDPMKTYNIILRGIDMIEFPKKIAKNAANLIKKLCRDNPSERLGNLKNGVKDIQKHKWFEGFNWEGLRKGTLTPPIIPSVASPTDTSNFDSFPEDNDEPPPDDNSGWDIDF

[20] = target: Serine/threonine-protein kinase NIM1 (Homo sapiens) (UniProt Q8IY84); test: Inhibition of recombinant full-length human NIM1 at 10 uM using KKKVSRSGLYRSPSMPENLNRPR as substrate measured after 40 mins in presence of [gamma33P]ATP by scintillation counting method
[21] = target: Protein kinase C alpha type (Homo sapiens) (UniProt P17252); test: Inhibition of recombinant full-length human PKCalpha at 10 uM using histone H1 as substrate measured after 40 mins in presence of [gamma33P]ATP by scintillation counting method
[22] = AUC (0 to t) in Sprague-Dawley rat at 10 mg/kg, po administered via gavage by LC-MS/MS analysis; assay type: ADME, organism-based; conditions: in vivo
Outline: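 Serial jugular blood samples taken at designated times and spun to plasma at 4 ℃. Plasma mixed with acetonitrile holding internal standard, then LC-MS/MS. Parameters from noncompartmental fitting.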

[23] = target: Ephrin type-A receptor 4 (Homo sapiens) (UniProt P54764); test: Inhibition of recombinant human EphA4 (601 to 892 residues) at 10 uM using poly(Glu, Tyr) 4:1 as substrate measured after 40 mins in presence of [gamma33P]ATP by scintillation counting method

With CN1C[C@H](Nc2nc3cc[nH]c3c(=O)n2C)C[C@H](c2ccc3c(c2)OCCO3)C1 the inhibition [1] was “inactive”, the inhibition [2] was “inactive” and the inhibition [3] was “inactive”. The inhibition [4] was “inactive”, the inhibition [5] was “inactive” and the Activity [6] was “inactive”. The inhibition (Homo sapiens) was “inactive”, the Activity [7] was “inactive” and the inhibition [8] was “inactive”. For the same compound, the inhibition (Mus musculus) was “inactive”, the bioavailability [9] was 52% and the inhibition [10] was “inactive”. For the same compound, the inhibition [11] was “inactive”, the CLint scaled at 1 µM [12] was 45 mL/min/kg and the inhibition [13] was “inactive”. The inhibition [14] was “inactive”, the inhibition [15] was “inactive” and the inhibition [16] was “inactive”. The inhibition [17] was “inactive”, the inhibition [18] was “inactive” and the inhibition [19] was “inactive”. For the same compound, the inhibition [20] was “inactive”, the inhibition [21] was “inactive” and the AUC(0-t) [22] was 2480 ng·h/mL. For the same compound, the inhibition [23] was “inactive”.
